{"source": "ChEMBL document CHEMBL4118152", "about": "“Discovery of Potent and Selective Periphery-Restricted Quinazoline Inhibitors of the Cyclic Nucleotide Phosphodiesterase PDE1” (J Med Chem, 2018)", "key": {"[1]": {"molecular_target": "5-hydroxytryptamine receptor 6 (Homo sapiens) (UniProt P50406)", "sequence (P50406 whole entry)": "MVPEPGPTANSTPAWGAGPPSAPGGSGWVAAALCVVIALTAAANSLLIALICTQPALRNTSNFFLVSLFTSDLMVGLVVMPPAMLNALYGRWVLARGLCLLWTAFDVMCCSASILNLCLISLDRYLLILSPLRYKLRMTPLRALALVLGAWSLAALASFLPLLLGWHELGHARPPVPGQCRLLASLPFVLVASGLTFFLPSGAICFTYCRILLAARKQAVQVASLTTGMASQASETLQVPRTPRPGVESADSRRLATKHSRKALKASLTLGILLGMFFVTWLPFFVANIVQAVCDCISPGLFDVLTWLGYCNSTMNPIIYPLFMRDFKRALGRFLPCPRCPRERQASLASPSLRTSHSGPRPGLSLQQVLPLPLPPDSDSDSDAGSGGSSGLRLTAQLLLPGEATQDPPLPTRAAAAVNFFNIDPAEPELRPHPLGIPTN", "assay": "Inhibition of human 5-HT6 receptor at 10 uM relative to control"}, "[2]": {"species_on_record": "Homo sapiens", "assay": "Selectivity ratio of IC50 for full length recombinant human PDE10A1 to IC50 for full length recombinant human PDE1B1", "summary_of_the_method": "(§1)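 IC50s were measured against recombinant PDEs, all human except PDE6A (bovine). Each enzyme was given its appropriate cAMP or cGMP substrate at below 1/3 of its Km. IC50s are the mean of n = 3 or more. The selectivity ratio is the IC50 for the other PDE divided by the IC50 for PDE1B1 or PDE1A.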"}, "[3]": {"assay": "Ratio of fraction unbound in Wistar Hannover rat brain to plasma at 1 mg/kg, sc measured at 0.5 hrs post dose by LC-MS/MS analysis", "assay_type": "ADME, organism-based", "settings": "in vivo"}, "[4]": {"species_on_record": "Rattus norvegicus", "assay": "Displacement of [3H]batrachotoxinin from rat brain Sodium channel site 2 at 10 uM after 60 mins by scintillation counting analysis relative to control"}, "[5]": {"molecular_target": "Glucocorticoid receptor (Homo sapiens) (UniProt P04150)", "assay": "Inhibition of human glucocorticoid receptor at 10 uM relative to control"}, "[6]": {"assay": "Drug uptake in Wistar Hannover rat cerebrospinal fluid at 1 mg/kg, sc measured at 1 hr post dose by LC-MS/MS analysis", "assay_type": "ADME, organism-based", "settings": "read-out: Drug uptake", "summary_of_the_method": "(§2)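 Rats were dosed subcutaneously at 1 mg/kg. CSF, plasma and brain were sampled at 0.5, 1, 2 and 4 h post dose and analysed for drug concentration. Values are means at each time point.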"}, "[7]": {"assay": "Fraction unbound in Wistar Hannover rat plasma at 1 mg/kg, sc measured at 4 hrs post dose by LC-MS/MS analysis", "assay_type": "ADME, organism-based", "settings": "in vivo"}, "[8]": {"molecular_target": "Vasopressin V2 receptor (Homo sapiens) (UniProt P30518)", "sequence (P30518 whole entry)": "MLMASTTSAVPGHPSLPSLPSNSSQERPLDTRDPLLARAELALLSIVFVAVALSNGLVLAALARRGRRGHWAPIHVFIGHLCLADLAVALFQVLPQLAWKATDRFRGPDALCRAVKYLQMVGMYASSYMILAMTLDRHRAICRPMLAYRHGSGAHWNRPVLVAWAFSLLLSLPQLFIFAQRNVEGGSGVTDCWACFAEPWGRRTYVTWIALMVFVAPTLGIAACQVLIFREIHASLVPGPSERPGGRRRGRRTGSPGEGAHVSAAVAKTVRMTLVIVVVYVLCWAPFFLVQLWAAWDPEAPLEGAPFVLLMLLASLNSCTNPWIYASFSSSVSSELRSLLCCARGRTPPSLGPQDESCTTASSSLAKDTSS", "assay": "Inhibition of human Vasopressin 2 receptor at 10 uM relative to control"}, "[9]": {"species_on_record": "Homo sapiens", "assay": "Inhibition of human 5-HT2 receptor at 10 uM relative to control"}, "[10]": {"molecular_target": "Endothelin-1 receptor (Homo sapiens) (UniProt P25101)", "assay": "Inhibition of endothelin A receptor (unknown origin) at 10 uM relative to control"}, "[11]": {"species_on_record": "Homo sapiens", "assay": "Selectivity ratio of IC50 for full length recombinant human PDE1C to IC50 for full length recombinant human PDE1B1", "summary_of_the_method": "as §1"}, "[12]": {"assay": "Ratio of drug uptake in cerebrospinal fluid to fraction unbound in plasma in Wistar Hannover rat at 1 mg/kg, sc measured at 1 hr post dose by LC-MS/MS analysis", "assay_type": "ADME, organism-based, CSF/Plasma", "settings": "in vivo"}, "[13]": {"assay": "Ratio of fraction unbound in Wistar Hannover rat brain to plasma at 1 mg/kg, sc measured at 2 hrs post dose by LC-MS/MS analysis", "assay_type": "ADME, organism-based", "settings": "in vivo"}, "[14]": {"species_on_record": "Homo sapiens", "assay": "Displacement of [125I]alpha -bungarotoxin from human nAChR (Muscle-Type) at 10 uM after 120 mins by scintillation counting analysis relative to control"}, "[15]": {"molecular_target": "Alpha-2A adrenergic receptor (Homo sapiens) (UniProt P08913)", "sequence (P08913 whole entry)": "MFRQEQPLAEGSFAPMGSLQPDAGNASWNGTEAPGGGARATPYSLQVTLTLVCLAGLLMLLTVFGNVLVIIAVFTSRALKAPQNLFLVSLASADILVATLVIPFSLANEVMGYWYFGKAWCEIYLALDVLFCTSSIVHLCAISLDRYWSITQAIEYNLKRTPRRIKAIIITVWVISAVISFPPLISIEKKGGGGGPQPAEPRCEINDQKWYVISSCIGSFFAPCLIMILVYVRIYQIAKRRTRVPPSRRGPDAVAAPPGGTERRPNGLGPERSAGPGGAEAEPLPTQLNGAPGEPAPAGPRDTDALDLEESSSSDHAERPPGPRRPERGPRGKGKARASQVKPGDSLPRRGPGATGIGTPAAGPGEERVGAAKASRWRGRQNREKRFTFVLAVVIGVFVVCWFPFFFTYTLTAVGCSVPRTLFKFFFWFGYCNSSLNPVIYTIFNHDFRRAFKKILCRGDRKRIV", "assay": "Inhibition of human alpha2A receptor at 10 uM relative to control"}, "[16]": {"molecular_target": "5-hydroxytryptamine receptor 2C (Homo sapiens) (UniProt P28335)", "sequence (P28335 whole entry)": "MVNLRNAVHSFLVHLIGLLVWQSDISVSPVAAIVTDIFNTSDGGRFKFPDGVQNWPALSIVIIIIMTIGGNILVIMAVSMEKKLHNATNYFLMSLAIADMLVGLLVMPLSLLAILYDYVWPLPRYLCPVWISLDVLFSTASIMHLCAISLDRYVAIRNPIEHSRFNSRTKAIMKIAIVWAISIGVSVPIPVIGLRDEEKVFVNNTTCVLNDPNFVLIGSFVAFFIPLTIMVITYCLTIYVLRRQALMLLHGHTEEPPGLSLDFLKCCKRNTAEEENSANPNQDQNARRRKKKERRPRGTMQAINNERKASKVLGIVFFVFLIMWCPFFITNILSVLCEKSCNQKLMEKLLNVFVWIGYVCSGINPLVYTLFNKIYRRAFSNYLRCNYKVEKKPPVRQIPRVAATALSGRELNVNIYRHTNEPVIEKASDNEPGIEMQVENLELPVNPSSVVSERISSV", "assay": "Inhibition of human 5-HT2C receptor at 10 uM relative to control"}, "[17]": {"molecular_target": "5-hydroxytryptamine receptor 3A (Homo sapiens) (UniProt P46098)", "sequence (P46098 whole entry)": "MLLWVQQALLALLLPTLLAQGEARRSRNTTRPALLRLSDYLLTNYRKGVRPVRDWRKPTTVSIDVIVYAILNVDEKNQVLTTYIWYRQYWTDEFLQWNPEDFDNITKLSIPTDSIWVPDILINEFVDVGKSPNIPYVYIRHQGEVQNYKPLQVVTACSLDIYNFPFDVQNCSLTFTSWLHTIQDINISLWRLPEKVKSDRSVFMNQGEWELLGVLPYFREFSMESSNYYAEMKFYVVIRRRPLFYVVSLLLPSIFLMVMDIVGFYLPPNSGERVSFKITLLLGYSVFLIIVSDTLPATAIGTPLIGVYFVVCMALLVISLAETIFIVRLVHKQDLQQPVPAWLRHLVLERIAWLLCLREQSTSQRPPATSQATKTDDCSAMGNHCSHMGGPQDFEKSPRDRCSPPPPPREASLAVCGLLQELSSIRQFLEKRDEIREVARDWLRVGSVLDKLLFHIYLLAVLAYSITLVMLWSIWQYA", "assay": "Inhibition of human 5-HT3 receptor at 10 uM relative to control"}, "[18]": {"molecular_target": "3',5'-cyclic-AMP phosphodiesterase 4D (Homo sapiens, UniProt Q08499)", "assay": "Inhibition of full length recombinant human PDE4D3 using 3',5'-[3H]cAMP as substrate after 30 mins by scintillation proximity assay", "summary_of_the_method": "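Enzymes were human except PDE6A, which was bovine. Each was assayed with cAMP or cGMP substrate, as appropriate to the enzyme, at concentrations below 1/3 of Km. IC50 values are mean ± SEM from n = 3 or more.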"}, "[19]": {"species_on_record": "Rattus norvegicus", "assay": "Displacement of [3H]D888 from rat brain L-type calcium channel verapamil binding site at 10 uM after 30 mins by scintillation counting analysis relative to control"}, "[20]": {"molecular_target": "Melatonin receptor type 1A (Homo sapiens) (UniProt P48039)", "sequence (P48039 whole entry)": "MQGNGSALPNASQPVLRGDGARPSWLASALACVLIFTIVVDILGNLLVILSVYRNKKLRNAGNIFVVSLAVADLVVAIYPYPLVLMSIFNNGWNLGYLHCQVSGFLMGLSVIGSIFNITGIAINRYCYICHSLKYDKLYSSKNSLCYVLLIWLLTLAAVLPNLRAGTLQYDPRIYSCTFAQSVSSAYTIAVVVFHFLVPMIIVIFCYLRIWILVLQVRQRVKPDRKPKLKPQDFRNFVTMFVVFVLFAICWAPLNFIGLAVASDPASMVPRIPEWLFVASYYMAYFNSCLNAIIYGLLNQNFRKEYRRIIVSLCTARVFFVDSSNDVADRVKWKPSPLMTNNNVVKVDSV", "assay": "Inhibition of human MT1A at 10 uM relative to control"}, "[21]": {"molecular_target": "Adenosine receptor A1 (Homo sapiens) (UniProt P30542)", "assay": "Inhibition of human adenosine A1 receptor at 10 uM relative to control"}, "[22]": {"assay": "Fraction unbound in Wistar Hannover rat plasma at 1 mg/kg, sc measured at 0.5 to 4 hrs post dose by LC-MS/MS analysis", "assay_type": "ADME, organism-based"}, "[23]": {"species_on_record": "Rattus norvegicus", "assay": "Displacement of [3H]CGP 39653 from rat brain Glutamate receptor ionotropic, NMDA at 10 uM after 60 mins by scintillation counting analysis relative to control"}, "[24]": {"species_on_record": "Homo sapiens", "assay": "Selectivity ratio of IC50 for full length recombinant human PDE9A1 to IC50 for full length recombinant human PDE1B1", "summary_of_the_method": "as §1"}, "[25]": {"assay": "Drug uptake in Wistar Hannover rat cerebrospinal fluid at 1 mg/kg, sc measured at 4 hrs post dose by LC-MS/MS analysis", "assay_type": "ADME, organism-based", "settings": "in vivo, BLD = below limit of detection", "summary_of_the_method": "as §2"}, "[26]": {"molecular_target": "Dual specificity calcium/calmodulin-dependent 3',5'-cyclic nucleotide phosphodiesterase 1A (Homo sapiens, UniProt P54750)", "sequence (P54750 whole entry)": "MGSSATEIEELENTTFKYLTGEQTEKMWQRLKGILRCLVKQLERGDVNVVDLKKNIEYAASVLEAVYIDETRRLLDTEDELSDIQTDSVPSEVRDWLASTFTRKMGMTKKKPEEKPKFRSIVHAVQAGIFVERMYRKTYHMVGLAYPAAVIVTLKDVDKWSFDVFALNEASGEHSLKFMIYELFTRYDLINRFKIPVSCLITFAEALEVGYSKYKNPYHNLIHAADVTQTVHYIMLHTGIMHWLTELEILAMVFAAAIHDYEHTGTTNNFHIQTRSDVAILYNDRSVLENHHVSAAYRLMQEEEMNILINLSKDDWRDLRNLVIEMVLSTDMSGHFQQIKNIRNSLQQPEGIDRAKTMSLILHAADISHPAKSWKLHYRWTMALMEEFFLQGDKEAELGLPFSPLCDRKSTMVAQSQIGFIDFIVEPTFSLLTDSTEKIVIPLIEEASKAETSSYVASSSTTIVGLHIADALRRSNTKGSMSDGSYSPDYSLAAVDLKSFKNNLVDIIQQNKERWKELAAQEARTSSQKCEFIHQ", "assay": "Inhibition of full length recombinant human PDE1A using 3',5'-[3H]cAMP as substrate after 30 mins by scintillation proximity assay", "summary_of_the_method": "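Human recombinant enzymes; substrate held below 1/3 of Km. IC50 reported as mean ± SEM of at least 3 determinations.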"}, "[27]": {"molecular_target": "5-hydroxytryptamine receptor 7 (Homo sapiens) (UniProt P34969)", "sequence (P34969 whole entry)": "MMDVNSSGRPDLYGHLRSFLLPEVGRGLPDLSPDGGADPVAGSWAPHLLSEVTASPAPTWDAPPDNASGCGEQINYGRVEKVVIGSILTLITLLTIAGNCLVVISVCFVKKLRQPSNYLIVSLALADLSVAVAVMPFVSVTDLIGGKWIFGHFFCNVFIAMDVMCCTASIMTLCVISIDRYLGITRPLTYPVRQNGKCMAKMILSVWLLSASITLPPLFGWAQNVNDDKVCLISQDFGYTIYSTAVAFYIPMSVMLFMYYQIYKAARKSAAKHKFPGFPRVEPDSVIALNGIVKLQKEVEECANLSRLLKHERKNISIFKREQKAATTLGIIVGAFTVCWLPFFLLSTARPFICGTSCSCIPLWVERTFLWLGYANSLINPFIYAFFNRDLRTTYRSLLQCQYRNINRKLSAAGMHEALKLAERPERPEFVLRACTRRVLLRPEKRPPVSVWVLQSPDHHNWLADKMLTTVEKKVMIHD", "assay": "Inhibition of human 5-HT7 receptor at 10 uM relative to control"}, "[28]": {"species_on_record": "Homo sapiens", "assay": "Selectivity ratio of IC50 for full length recombinant human PDE8B to IC50 for full length recombinant human PDE1A", "summary_of_the_method": "as §1"}, "[29]": {"molecular_target": "Muscarinic acetylcholine receptor M2 (Homo sapiens) (UniProt P08172)", "sequence (P08172 whole entry)": "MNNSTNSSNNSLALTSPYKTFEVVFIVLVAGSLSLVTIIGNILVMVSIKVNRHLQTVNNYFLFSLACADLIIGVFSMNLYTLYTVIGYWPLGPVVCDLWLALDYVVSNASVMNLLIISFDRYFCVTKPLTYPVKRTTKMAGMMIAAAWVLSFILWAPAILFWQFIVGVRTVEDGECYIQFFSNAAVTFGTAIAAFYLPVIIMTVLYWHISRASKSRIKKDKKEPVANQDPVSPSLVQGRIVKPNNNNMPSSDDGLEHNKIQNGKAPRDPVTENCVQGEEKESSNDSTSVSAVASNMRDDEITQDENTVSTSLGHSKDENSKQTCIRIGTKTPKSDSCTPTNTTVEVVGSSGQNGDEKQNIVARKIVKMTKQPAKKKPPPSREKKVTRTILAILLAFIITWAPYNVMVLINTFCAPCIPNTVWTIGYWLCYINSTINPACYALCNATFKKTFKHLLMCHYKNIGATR", "assay": "Inhibition of human muscarinic M2 receptor at 10 uM relative to control"}, "[30]": {"molecular_target": "Mu-type opioid receptor (Homo sapiens) (UniProt P35372)", "sequence (P35372 whole entry)": "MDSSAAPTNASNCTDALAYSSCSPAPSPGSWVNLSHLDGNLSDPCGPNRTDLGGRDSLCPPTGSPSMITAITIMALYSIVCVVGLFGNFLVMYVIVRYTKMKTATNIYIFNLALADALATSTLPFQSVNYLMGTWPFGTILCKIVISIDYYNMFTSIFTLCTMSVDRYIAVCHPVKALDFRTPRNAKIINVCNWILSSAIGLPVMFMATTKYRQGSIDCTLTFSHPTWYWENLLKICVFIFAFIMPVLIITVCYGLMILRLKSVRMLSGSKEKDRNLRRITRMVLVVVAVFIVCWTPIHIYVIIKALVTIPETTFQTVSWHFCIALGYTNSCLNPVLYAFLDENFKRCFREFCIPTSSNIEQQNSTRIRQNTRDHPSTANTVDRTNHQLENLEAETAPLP", "assay": "Inhibition of human mu opioid receptor at 10 uM relative to control"}, "[31]": {"molecular_target": "Beta-3 adrenergic receptor (Homo sapiens) (UniProt P13945)", "sequence (P13945 whole entry, looked up)": "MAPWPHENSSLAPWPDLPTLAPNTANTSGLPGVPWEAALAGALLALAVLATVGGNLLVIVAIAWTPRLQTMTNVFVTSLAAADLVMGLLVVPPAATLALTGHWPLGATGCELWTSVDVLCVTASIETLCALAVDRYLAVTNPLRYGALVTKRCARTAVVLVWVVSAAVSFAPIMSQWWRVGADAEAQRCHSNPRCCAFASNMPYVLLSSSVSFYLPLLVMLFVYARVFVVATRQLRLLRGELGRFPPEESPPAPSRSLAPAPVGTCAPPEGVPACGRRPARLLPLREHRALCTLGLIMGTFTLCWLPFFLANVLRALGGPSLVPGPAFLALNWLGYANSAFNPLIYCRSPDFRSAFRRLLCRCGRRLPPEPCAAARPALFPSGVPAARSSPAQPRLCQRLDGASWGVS", "assay": "Inhibition of human beta 3 adrenergic receptor at 10 uM relative to control"}, "[32]": {"molecular_target": "5-hydroxytryptamine receptor 2A (Homo sapiens) (UniProt P28223)", "assay": "Inhibition of human 5-HT2A receptor at 10 uM relative to control"}, "[33]": {"molecular_target": "D(2) dopamine receptor (Homo sapiens) (UniProt P14416)", "assay": "Inhibition of dopamine D2 receptor (unknown origin) at 10 uM relative to control"}, "[34]": {"molecular_target": "Adenosine A2 receptor (Homo sapiens) (UniProt P29275+P29274)", "assay": "Inhibition of human adenosine A2 receptor at 10 uM relative to control", "assay_type": "protein assay"}, "[35]": {"assay": "Fraction unbound in Wistar Hannover rat plasma at 1 mg/kg, sc measured at 2 hrs post dose by LC-MS/MS analysis", "assay_type": "ADME, organism-based", "settings": "in vivo"}, "[36]": {"molecular_target": "Sodium-dependent dopamine transporter (Homo sapiens) (UniProt Q01959)", "assay": "Inhibition of dopamine transporter (unknown origin) at 10 uM relative to control"}, "[37]": {"species_on_record": "Homo sapiens", "assay": "Selectivity ratio of IC50 for full length recombinant human PDE5A1 to IC50 for full length recombinant human PDE1A", "summary_of_the_method": "as §1"}}, "data": [{"smiles": "COc1ccc2c(N[C@@H](C)Cc3cc(C)[nH]n3)ncnc2c1OC", "values": [{"measurement": "inhibition", "setting": "[1]", "value": "< 50", "unit": "%"}, {"measurement": "Ratio IC50", "setting": "[2]", "value": 45}, {"measurement": "Ratio", "setting": "[3]", "value": 0.04}, {"measurement": "inhibition", "setting": "[4]", "value": "< 50", "unit": "%"}, {"measurement": "inhibition", "setting": "[5]", "value": "< 50", "unit": "%"}, {"measurement": "concentration at 1 h", "setting": "[6]", "value": 0.016, "unit": "µM"}, {"measurement": "Cp(f)", "setting": "[7]", "value": 0.007, "unit": "µM"}, {"measurement": "inhibition", "setting": "[8]", "value": "< 50", "unit": "%"}, {"measurement": "inhibition", "setting": "[9]", "value": "< 50", "unit": "%"}, {"measurement": "inhibition", "setting": "[10]", "value": "< 50", "unit": "%"}, {"measurement": "Ratio IC50", "setting": "[11]", "value": 4.2}, {"measurement": "Ratio", "setting": "[12]", "value": 0.13}, {"measurement": "Ratio", "setting": "[13]", "value": 0.05}, {"measurement": "inhibition", "setting": "[14]", "value": "< 50", "unit": "%"}, {"measurement": "inhibition", "setting": "[15]", "value": "< 50", "unit": "%"}, {"measurement": "inhibition", "setting": "[16]", "value": "< 50", "unit": "%"}, {"measurement": "inhibition", "setting": "[17]", "value": "< 50", "unit": "%"}, {"measurement": "IC50", "setting": "[18]", "value": 26.3, "unit": "µM"}, {"measurement": "inhibition", "setting": "[19]", "value": "< 50", "unit": "%"}, {"measurement": "inhibition", "setting": "[20]", "value": "< 50", "unit": "%"}, {"measurement": "inhibition", "setting": "[21]", "value": "< 50", "unit": "%"}, {"measurement": "fraction unbound", "setting": "[22]", "value": 0.25}, {"measurement": "inhibition", "setting": "[23]", "value": "< 50", "unit": "%"}, {"measurement": "Ratio IC50", "setting": "[24]", "value": "> 22000"}, {"measurement": "Drug uptake", "setting": "[25]", "value": "Bld"}, {"measurement": "IC50", "setting": "[26]", "value": 0.042, "unit": "µM"}, {"measurement": "inhibition", "setting": "[27]", "value": "< 50", "unit": "%"}, {"measurement": "Ratio IC50", "setting": "[28]", "value": 369}, {"measurement": "inhibition", "setting": "[29]", "value": "< 50", "unit": "%"}, {"measurement": "inhibition", "setting": "[30]", "value": "< 50", "unit": "%"}, {"measurement": "inhibition", "setting": "[31]", "value": "< 50", "unit": "%"}, {"measurement": "inhibition", "setting": "[32]", "value": "< 50", "unit": "%"}, {"measurement": "inhibition", "setting": "[33]", "value": "< 50", "unit": "%"}, {"measurement": "inhibition", "setting": "[34]", "value": "< 50", "unit": "%"}, {"measurement": "Cp(f)", "setting": "[35]", "value": 0.04, "unit": "µM"}, {"measurement": "inhibition", "setting": "[36]", "value": "< 50", "unit": "%"}, {"measurement": "Ratio IC50", "setting": "[37]", "value": 1290}]}]}
